Broadly, the IC50 is the point on the concentration scale where inhibition reaches its midpoint. The MIC is the lowest concentration found to suppress growth.

SMILES strings stand for the structures. Where only a bound is given, the exact number is not on record here.

Assay [1] concerns the target T1, Chitinase B (Serratia marcescens, UniProt P11797).
T1 sequence (P11797 whole entry): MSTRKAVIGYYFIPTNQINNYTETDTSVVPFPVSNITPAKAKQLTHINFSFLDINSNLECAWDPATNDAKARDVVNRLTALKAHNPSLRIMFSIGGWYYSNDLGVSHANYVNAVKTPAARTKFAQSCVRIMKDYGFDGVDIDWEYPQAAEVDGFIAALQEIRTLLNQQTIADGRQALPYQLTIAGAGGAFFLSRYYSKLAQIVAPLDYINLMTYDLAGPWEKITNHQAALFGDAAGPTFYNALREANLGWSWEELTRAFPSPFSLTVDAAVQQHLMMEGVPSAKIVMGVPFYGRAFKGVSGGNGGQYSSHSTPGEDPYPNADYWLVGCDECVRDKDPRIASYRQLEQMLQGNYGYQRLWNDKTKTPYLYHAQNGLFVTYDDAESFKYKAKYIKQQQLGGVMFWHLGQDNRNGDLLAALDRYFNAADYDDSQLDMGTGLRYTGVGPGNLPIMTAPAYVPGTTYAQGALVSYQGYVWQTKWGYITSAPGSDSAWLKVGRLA
The experiment in a line: Inhibition of Serratia marcescens chitinase ChiB. The procedure, abridged: (§1)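 Crude SmChiB: supernatant of sonicated E. coli DH5α carrying pMCB7, grown 24 h at 37 °C in LB with ampicillin and 0.5 mM IPTG, then diluted ×40. Enzyme and inhibitors (in MeOH) were mixed in 0.1 M phosphate, pH 7.0, at 37 °C, and 80 μM 4MU(GlcNAc)2 solution was added. Fluorescence (ex 355/em 460 nm) was read every 60 s, with rates corrected for inhibitor quenching. IC50 was taken from sigmoidal dose–response fits.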

Assay [2] has as its target T1, Chitinase B. In words: Inhibition of Serratia marcescens chitinase ChiB assessed as reduction in chitinolytic activity using 4MU-(GlcNAc)2 substrate by fluorescence based assay. In short, it runs like this: as §1
In assay [3] the test system is Acinetobacter calcoaceticus. The experiment in a line: Antibacterial activity against Acinetobacter calcoaceticus IFO12552 by antimicrobial disk and dilution susceptibility test. The format is functional.
For another assay, the system named is Escherichia coli. The experiment in a line: Antibacterial activity against Escherichia coli NIHJ JC-2 by antimicrobial disk and dilution susceptibility test. The format is functional.
Assay [4] has as its system Pseudomonas aeruginosa. In words: Antibacterial activity against Pseudomonas aeruginosa 46001 by antimicrobial disk and dilution susceptibility test. The format is functional.
Assay [5] concerns Pseudomonas aeruginosa. In words: Antibacterial activity against Pseudomonas aeruginosa E-2 by antimicrobial disk and dilution susceptibility test. The format is functional.
Another assay concerns Klebsiella pneumoniae. The experiment in a line: Antibacterial activity against Klebsiella pneumoniae NCTC 9632 by antimicrobial disk and dilution susceptibility test. The format is functional.
Another assay concerns Serratia marcescens. In words: Antibacterial activity against Serratia marcescens IFO12648 by antimicrobial disk and dilution susceptibility test. The format is functional.
The subject of a further assay is Citrobacter freundii. In words: Antibacterial activity against Citrobacter freundii ATCC 8090 by antimicrobial disk and dilution susceptibility test. The format is functional.
Assay [6] deals with Staphylococcus epidermidis. The experiment in a line: Antibacterial activity against Staphylococcus epidermidis KUB795 by antimicrobial disk and dilution susceptibility test. The format is functional.
A further assay concerns Proteus mirabilis. In words: Antibacterial activity against Proteus mirabilis IFO3849 by antimicrobial disk and dilution susceptibility test. The format is functional.
Assay [7] concerns Staphylococcus aureus. The experiment in a line: Antibacterial activity against methicillin-sensitive Staphylococcus aureus FDA209P by antimicrobial disk and dilution susceptibility test. The format is functional.
Another assay concerns Morganella morganii. The experiment in a line: Antibacterial activity against Morganella morganii IID Kono by antimicrobial disk and dilution susceptibility test. The format is functional.
Another assay has as its system Klebsiella aerogenes. In words: Antibacterial activity against Enterobacter aerogenes NCTC 10006 by antimicrobial disk and dilution susceptibility test. The format is functional.
The subject of a further assay is Proteus vulgaris. The experiment in a line: Antibacterial activity against Proteus vulgaris OX-19 by antimicrobial disk and dilution susceptibility test. The format is functional.
For another assay, the system named is Micrococcus luteus. The experiment in a line: Antibacterial activity against Micrococcus luteus ATCC 9341 by antimicrobial disk and dilution susceptibility test. The format is functional.
Another assay deals with Enterobacter cloacae. The experiment in a line: Antibacterial activity against Enterobacter cloacae IFO13535 by antimicrobial disk and dilution susceptibility test. The format is functional.
Assay [8] has as its system Staphylococcus aureus. The experiment in a line: Antibacterial activity against methicillin-sensitive Staphylococcus aureus Smith by antimicrobial disk and dilution susceptibility test. The format is functional.
The subject of another assay is Enterococcus faecalis. In words: Antibacterial activity against Enterococcus faecalis ATCC 29212 by antimicrobial disk and dilution susceptibility test. The format is functional.

For `CC(=O)NC(=N)NCCC[C@@H]1NC(=O)[C@H](CCCC(=O)O)NC(=O)[C@H](Cc2c[nH]cn2)N2C(=O)[C@H](C[C@H]2O)NC(=O)[C@H]2CCCN2C1=O` [ARGADIN], the IC50 against Chitinase B [1] came out at 0.033 µM.
Turning to `CC(=O)N[C@H]1[C@H](O[C@H]2[C@@H](O)[C@@H](NC(C)=O)[C@H](O[C@H]3[C@H](O)[C@H]4N=C(N(C)C)O[C@H]4[C@@H]3CO)O[C@@H]2CO)O[C@H](CO)[C@@H](O)[C@H]1O` [ALLOSAMIDIN], the IC50 on Chitinase B [2] was 0.09 µM.
On the same count and under the same terms, as for `CC[C@H]1OC(=O)[C@H](C)[C@@H](O)[C@H](C)[C@@H](O)[C@](C)(O)C[C@@H](C)/C(=N\OCc2cn(CCNC(=N)NC(=O)NC)nn2)[C@H](C)[C@@H](O)[C@]1(C)O`, the figure is 24.1 µM.
For the molecule `CC[C@H]1OC(=O)[C@H](C)[C@@H](O)[C@H](C)[C@@H](O)[C@](C)(O)C[C@@H](C)[C@@H]2OC(C)(C)O[C@H]([C@H]2C)[C@]1(C)O`, at Chitinase B [2], the IC50 is over 300 µM.
Still for that read-out and setting: as for `CNC(=O)NC(=N)NCCN=[N+]=[N-]`, the figure is 7 µM.
`C#CCO[C@@H]1[C@@H](C)[C@H](OC(=O)NCCCNC(=N)NC(=O)NC)[C@@H](C)C(=O)O[C@H](CC)[C@@](C)(O)[C@@H]2OC(C)(C)O[C@H]([C@@H]2C)[C@H](C)C[C@@]1(C)O`: the MIC (in assay [3]; in the assay on Escherichia coli; against Pseudomonas aeruginosa [4]; with Pseudomonas aeruginosa [5]; in the assay with Klebsiella pneumoniae; against Serratia marcescens) was over 64 µg/mL each time. The minimum inhibitory concentration (MIC) (in the assay on Citrobacter freundii; in assay [6]; against Proteus mirabilis; with Staphylococcus aureus [7]; in the assay with Morganella morganii; in the assay on Klebsiella aerogenes) was over 64 µg/mL throughout. For the same molecule, the MIC against Proteus vulgaris, against Micrococcus luteus, in the assay with Enterobacter cloacae, against Staphylococcus aureus [8] and with Enterococcus faecalis was over 64 µg/mL in each case. The IC50 at Chitinase B [2] was 0.036 µM.
As to `CC[C@H]1OC(=O)[C@H](C)[C@@H](O)[C@H](C)[C@@H](OCc2cn(CCNC(=N)NC(=O)NC)nn2)[C@](C)(O)C[C@@H](C)[C@@H]2OC(C)(C)O[C@H]([C@H]2C)[C@]1(C)O`, on Chitinase B [2], the IC50 was 11.9 µM.
On the same count and under the same terms, then `CC[C@H]1OC(=O)[C@H](C)[C@@H](O[C@H]2C[C@@](C)(OC)[C@@H](O)[C@H](C)O2)[C@H](C)[C@@H](O[C@@H]2O[C@H](C)C[C@H](N(C)C)[C@H]2O)[C@](C)(O)C[C@@H](C)C(=O)[C@H](C)[C@@H](O)[C@]1(C)O` [ERYTHROMYCIN], with over 300 µM.
Same read-out and setting: then `CNC(=O)NC(=N)n1cccn1`, with over 300 µM; and `C#CCO[C@@H]1[C@@H](C)[C@H](O)[C@@H](C)C(=O)O[C@H](CC)[C@@](C)(O)[C@@H]2OC(C)(C)O[C@H]([C@@H]2C)[C@H](C)C[C@@]1(C)O`, with over 300 µM.
Still for that read-out and setting: then `CC[C@H]1OC(=O)[C@H](C)[C@@H](OCc2cn(CCNC(=N)NC(=O)NC)nn2)[C@H](C)[C@@H](O)[C@](C)(O)C[C@@H](C)[C@@H]2OC(C)(C)O[C@H]([C@H]2C)[C@]1(C)O`, with 3.3 µM.
In the case of `C#CCO[C@@H]1[C@@H](C)[C@H](OC(=O)NCCCCNC(=N)NC(=O)NC)[C@@H](C)C(=O)O[C@H](CC)[C@@](C)(O)[C@@H]2OC(C)(C)O[C@H]([C@@H]2C)[C@H](C)C[C@@]1(C)O`, the IC50 at Chitinase B [2] was 0.217 µM.

Values taken from ChEMBL document CHEMBL3576758, “Creation of Customized Bioactivity within a 14-Membered Macrolide Scaffold: Design, Synthesis, and Biological Evaluation Using a Family-18 Chitinase” (J Med Chem, 2015).
